Screening results as filed in PubChem BioAssay.
An excerpt weighted towards active compounds, which were near 5.5% of everything screened.
RAM network inh – yeast RAM network inhibition; S. cerevisiae dse1pr::URA3 reporter, 5-FOA growth OD615, 2 d; analog-sensitive cbk1-as2 kinase mutant strain; inhibition, % at 50 µM; actives 1.8% (n = 190,000);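 active = inhibition above a set limit, 3 SD over mean compound inhibition, cut at about 8.4% in these data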;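 note: 0% = DMSO-only wells with no growth and 100% = 10 µM 1-NA-PP1 full growth; inhibition rescues growth on 5-FOA so higher OD means more RAM inhibition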
BB579 growth dn – reduces growth of yeast BB579 in restrictive medium; S. cerevisiae BB579 growth, OD615, 48 h; inhibition, % at 10 µM; AID 804; actives 0.51% (n = 140,000);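 active = inhibition above a set limit, 3 SD over the mean compound inhibition, cut at about 44% in these data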
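System: Saccharomyces cerevisiae DeaD strain BB579, replicative lifespan model yeast | Buffer or medium: Restrictive glucose-based CSMM-D medium | Times: 4 h preincubation and 48 h exposure at 30 °C | Detection: OD615 turbidity measurement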
WT yeast gro inh – growth inhibition of WT yeast, mitochondrial fusion screen; mitochondrial fusion phenotypic screen, WT strain; inhibition, % at 10 µM; actives 2.1% (n = 190,000); AID 1362; in the data active = inhibition above about 58%; tested in S. cerevisiae
Yeast life ext – extends the lifespan of yeast; S. cerevisiae growth with nicotinamide, OD615; deaD strain in restrictive glucose medium; inhibition of the nicotinamide effect, % at 10 µM; actives 0.68% (n = 130,000);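 active = inhibition above a set limit, placed 3 SD over the median of all compounds, cut at about 26% in these data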;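 note: 0% = nicotinamide-treated wells and 100% = cells grown without nicotinamide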
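Assay system: engineered S. cerevisiae DeaD replicative-lifespan strain, galactose-grown log-phase cells; medium: restrictive CSMM-D dextrose medium; also added: nicotinamide, 1.5 mM, co-present with compound; schedule: 48 h compound exposure at 30 °C, humidified; detection: absorbance at 615 nm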
KCC2 mod – modulates chloride dependent transport by human KCC2; Q9H2X9; KCC2 cells, thallium flux FluoZin-2 fluorescence; B-score of Tl+ flux slope (higher = more flux/activation; lower = inhibition) at 10 µM; actives 2.2% (n = 190,000);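 active = thallium flux slope and its plate-corrected score both differing from the plate sample mean at a set confidence after two filtering rounds, in either direction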;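 note: slope of fluorescence scaled to starting intensity during 10 to 20 s after thallium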
KCC2 secondary – confirmation of human KCC2 transport modulators. shares compounds with KCC2 mod. HEK293-KCC2, thallium flux, FluoZin2 fluorescence; active compounds read high. normalised thallium flux (F/F0 slope) at 10 µM. actives 15% (n = 3,700);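 active = thallium flux slope above the same plate's solvent-only control mean plus 3 SD; inconclusive = the two replicate wells disagree; inactive = no significant difference from solvent-only control wells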
KCC2 bumet counter – thallium flux persisting under bumetanide in KCC2 cells, counter-screen secondary assay; shares compounds with KCC2 mod; HEK293-KCC2 + bumetanide/ouabain, thallium flux FluoZin2; active compounds read high; normalized thallium flux at 10 µM; actives 49% (n = 3,700); AID 1714;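 active = thallium entry rate above the same plate's blocked-transporter control wells by more than 3 SD; inconclusive = the two repeat wells disagree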;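 note: raw slope of fluorescence over initial fluorescence between 10 and 20 s after thallium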
KCC2 secondary2 – confirmation of human KCC2 transport modulators | shares compounds with KCC2 mod | HEK293-KCC2, thallium flux FluoZin2 fluorescence; actives lie on both sides; F/F0 rise rate, 10–20 s post-thallium | normalized thallium flux at 10 µM | actives 23% (n = 3,700) | AID 1715;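 active = thallium flux slope more than 3 SD above or below the plate's solvent-only control mean, mostly below; inconclusive = the two repeat wells disagreed; inactive = no significant shift from solvent-only controls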;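 note: raw slope with 0.1% DMSO as baseline and bumetanide as block control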
HEK counter1 – acts in parental HEK cells, KCC2 counter-screen; shares compounds with KCC2 mod; HEK293 parental cells, thallium flux FluoZin2, ouabain; baseline-ratio fluorescence slope, 10–20 s after thallium; thallium flux rate (normalised fluorescence) at 10 µM; actives 46% (n = 3,700); AID 1716;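 active = thallium flux rate significantly above the same plate's solvent-only control wells, beyond their mean plus 3 SD; inconclusive = the two replicate wells gave conflicting results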
KCC2 ouabain – modulates human KCC2 on retest with ouabain; shares compounds with KCC2 mod; HEK293-KCC2, thallium flux FluoZin2 fluorescence; bidirectional: low = inhibitor, high = activator; raw Tl+ flux slope (below DMSO = inhibition, above = activation) at 10 µM; actives 48% (n = 3,700); AID 1717;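 active = thallium flux slope beyond 3 SD from same-plate DMSO control mean in most replicates, usually higher, sometimes lower; inconclusive = repeat tests gave conflicting results; inactive = no significant difference from controls in most replicates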;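 note: slope of initial-normalized fluorescence between seconds 10 and 20 after thallium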
HEK counter2 – acts in parental HEK cells, second KCC2 counter-screen | shares compounds with KCC2 mod | thallium flux slope at 10 µM | HEK293 parental, thallium flux FluoZin-2 fluorescence slope | actives 33% (n = 3,700);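 active = thallium flux slope above the same plate's solvent-control mean plus 3 SD in both duplicate wells; inconclusive = duplicate wells that disagreed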;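 note: run without ouabain in cells lacking the KCC2 cotransporter; slope of fluorescence scaled to its starting value between 10 and 20 s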
Active calls of the source: *; ? = inconclusive; / = no result shown.

SMILES	RAM network inh	BB579 growth dn	WT yeast gro inh	Yeast life ext	KCC2 mod	KCC2 secondary	KCC2 bumet counter	KCC2 secondary2	HEK counter1	KCC2 ouabain	HEK counter2
COc1ccc(S(=O)(=O)N2CCC(C(=O)N3CCc4ccccc4C3)CC2)cc1C	3	-43	28	0	-3.5*	0.007	0.0049	0.024*	0.0076	0.015*	0.01
O=C(OCc1ccc(C(=O)c2ccccc2)cc1)c1cccc(-c2nnc(-c3ccccc3)o2)c1	5	-59	2	0	0.39	/	/	/	/	/	/
CCOC(=O)c1c(NS(C)(=O)=O)sc2c1CCC(C)C2 (stereo not drawn)	6	-61	10	15	23*	0.02*	0.059*	0.038	0.028*	0.052*	0.014*
CC(C)c1ccc(-c2csc(NC(=O)c3cccs3)c2C(=O)O)cc1	2	/	5	/	20*	0.0072	0.045*	0.027*	0.021*	?	?
Cc1cccc(-c2noc(CCCC(=O)Nc3ccc(C(N)=O)cc3)n2)c1	2	-33	-17	-6	/	/	/	/	/	/	/
COc1ccc(CNC(=O)N[C@H](C(=O)O)C(C)C)cc1OC	/	/	/	/	2.2	/	/	/	/	/	/
Cc1ccc(C(=O)CSc2ncnc3sc4c(c23)CCCC4)cc1	3	-27	3	-23	5.3*	0.014*	0.033*	0.032	0.026*	0.03*	?
CCCCn1c(NC(=O)c2ccccc2)nc2ccccc21	2	-32	35	-26	13*	0.0099	0.03*	0.032	?	0.03*	?
CN1CCN(CCCNC(=O)c2ccc(/C=C3\Sc4ccccc4N(Cc4ccc(F)cc4)C3=O)cc2)CC1	-3	/	9	/	2.7*	0.0089	0.0051	0.033	0.0077	0.019	0.012
Cc1nc(/C=C\C(=O)O)c2cc(C)oc2n1	0	/	-9	/	0.044	/	/	/	/	/	/
O=C(Cn1ccc([N+](=O)[O-])n1)NCc1cccnc1	2	/	-1	/	-0.0097	/	/	/	/	/	/
O=C1CCC/C(=N/NC(=O)C2CCN(S(=O)(=O)c3cccs3)CC2)C1	3	-7	0	-1	0.24	/	/	/	/	/	/
CCn1c(C)nc2cc(N)ccc21	/	/	/	/	-0.79	/	/	/	/	/	/
COCc1c(Br)c(C)nc(OCC(=O)N/N=C/c2cc(C)n(-c3ccc([N+](=O)[O-])cc3)c2C)c1C#N	1	-35	-8	-4	0.81	/	/	/	/	/	/
[O-][n+]1onc2c1CCC(=N/O)/C2=N\Nc1ccccc1	/	/	/	/	0.037	/	/	/	/	/	/
O=C(NCC1CCCO1)c1cc2ccccc2oc1=O (stereo not drawn)	2	/	-10	/	-0.55	/	/	/	/	/	/
O=C(O)CCn1c(=S)n(CCC(=O)O)c2ccccc21	/	/	/	/	-0.92	/	/	/	/	/	/
Cc1c(Cl)sn(-c2ccc(Cl)cc2)c1=O	-2	/	94	/	-5.9*	0.0062	0.0048	0.023*	0.0069	0.012*	?
CCc1cc2c(SCC#N)ncnc2s1	0	/	17	/	6.1*	0.0066	0.017*	0.036	0.017*	0.027*	0.017*
CCc1ccc(OCC(=O)NNC(=O)CSc2ncnc3sc(C)c(C)c23)cc1	3	-39	0	-9	4.5*	?	0.015*	0.029	0.01*	?	0.0098
